Results from ChEMBL document CHEMBL1151172, “Further labdane and kaurane diterpenoids and other constituents from Plectranthus fruticosus” (2004).
In brackets after ≈: the same amount, converted by molar mass. Activity calls are given as the source filed them. The calls are words filed in the database; no cut-off is given here.

What was measured:
[1] = system: Candida albicans; assay: Antimicrobial activity against Candida albicans CIP 3153A by serial broth microdilution method; type: functional, organism-based
Procedure, shortened: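 Yeast MIC by serial broth microdilution following NCCLS, using YMA medium. Compounds were dissolved in DMSO and tested over graded concentrations from 250 to 7.8 µg/mL, with a solvent blank.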

[2] = system: Escherichia coli; assay: Antimicrobial activity against Escherichia coli ATCC 25922 by serial broth microdilution method; type: functional
Procedure, shortened: (§1)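 MIC by NCCLS serial broth microdilution in Mueller-Hinton broth. Compounds dissolved in DMSO and tested at graded concentrations from 250 to 7.8 µg/mL. A solvent blank was included.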

[3] = system: Pseudomonas aeruginosa; assay: Antimicrobial activity against Pseudomonas aeruginosa ATCC 27853 by serial broth microdilution method; type: functional, organism-based; procedure, shortened: as §1
[4] = system: Staphylococcus aureus; assay: Antimicrobial activity against Staphylococcus aureus ATCC 25923 by serial broth microdilution method; type: functional; procedure, shortened: as §1

Compound: C=C1[C@H]2C[C@@]3(CC[C@H]4[C@@](C)(CCC[C@@]4(C)C(=O)OC)[C@@H]3C[C@@H]2OC(C)=O)[C@H]1O
- Activity [1]: inactive
- Activity [2]: inactive
- Activity [3]: inactive

Compound: C[C@@]12CCC[C@@](C)(C(=O)O)[C@H]1C[C@@H](O)[C@@]13C[C@@H](CC[C@@H]21)[C@]1(C)O[C@@H]13
- Activity [1]: inactive
- Activity [2]: inactive
- Activity [3]: inactive

Compound: C=C1C[C@]23C[C@H]1[C@@H](OC(C)=O)C[C@H]2[C@]1(C)CCC[C@@](C)(C(=O)O)[C@H]1C[C@H]3O
- Activity [1]: inactive
- Activity [2]: inactive
- Activity [3]: inactive

Compound: COC(=O)[C@]1(C)CCC[C@@]2(C)[C@@H]3C[C@H](OC(C)=O)[C@@H]4C[C@@]3(CC[C@@H]21)[C@H]1O[C@]14C
- Activity [1]: inactive
- Activity [2]: inactive
- Activity [3]: inactive

Compound: C=C1C[C@@]23CC[C@H]4[C@@](C)(CCC[C@@]4(C)C(=O)OC)[C@@H]2C[C@H](O)[C@@H]1C3
- Activity [1]: inactive
- Activity [2]: inactive
- Activity [3]: inactive

Compound: COC(=O)[C@]1(C)CCC[C@@]2(C)[C@@H]3C[C@H](OC(C)=O)[C@@H]4C[C@]3(C=C4C=O)CC[C@@H]21
- MIC [4]: 62.5 µg/mL (≈ 161 µM)
- Activity [1]: inactive
- Activity [2]: inactive
- Activity [3]: inactive

Compound: C=C/C(C)=C\C[C@@H]1C(=C)CC[C@@H]2C(C)(C)[C@H](O)[C@@H](O)C[C@@]12C
- Activity [1]: inactive
- Activity [2]: inactive
- Activity [3]: inactive

Compound: CC1=C[C@]23C[C@H]1CC[C@H]2[C@]1(C)CCC[C@@](C)(C(=O)O)[C@H]1C[C@H]3O
- Activity [1]: inactive
- Activity [2]: inactive
- Activity [3]: inactive

Compound: COC(=O)[C@]1(C)CCC[C@@]2(C)[C@@H]3C[C@H](OC(C)=O)[C@@H]4C[C@]3(C=C4C)[C@H](O)C[C@@H]21
- Activity [1]: inactive
- Activity [2]: inactive
- Activity [3]: inactive

Compound: CC(=O)O[C@H]1C[C@@H]2[C@@]3(C=C(C=O)[C@H]1C3)CC[C@H]1[C@@]2(C)CCC[C@@]1(C)C(=O)O
- Activity [1]: inactive
- Activity [2]: inactive
- Activity [3]: inactive

Compound: C=C1[C@H]2C[C@@]3(CC[C@H]4[C@@](C)(CCC[C@@]4(C)C(=O)O)[C@@H]3C[C@@H]2OC(C)=O)[C@H]1O
- Activity [1]: inactive
- Activity [2]: inactive
- Activity [3]: inactive

Compound: C=C1CC[C@@H]2[C@H]([C@H]3[C@H]1CC[C@@]3(O)CO)C2(C)C
- Activity [1]: inactive
- Activity [2]: inactive
- Activity [3]: inactive

Compound: NC[C@H]1O[C@H](O[C@H]2[C@H](O)[C@@H](O[C@H]3O[C@H](CO)[C@@H](O)[C@H](N)[C@H]3O)[C@H](N)C[C@@H]2N)[C@H](O)[C@@H](O)[C@@H]1O [KANAMYCIN]
- MIC [4]: < 7.8 µg/mL
- MIC [2]: < 7.8 µg/mL
